ChEMBL document CHEMBL4184148 (Bioorg Med Chem Lett, 2017)

Columns and labels:
[1] = target: TRAF2 and NCK-interacting protein kinase (Homo sapiens) (UniProt Q9UKE5); experiment: Binding affinity to wild-type human partial length TNIK (D4 to K311 residues) expressed in Escherichia coli BL21 at 1 uM by Kinomescan method relative to control
[2] = target: Serine/threonine-protein kinase PLK4 (Homo sapiens) (UniProt O00444); experiment: Binding affinity to wild-type human partial length PLK4 (M1 to S273 residues) expressed in HEK293 cells at 1 uM by Kinomescan method relative to control; type: cell-based
[3] = target: LIM domain kinase 2 (Homo sapiens) (UniProt P53671); experiment: Binding affinity to wild-type human full length LIMK2 (M1 to P638 residues) expressed in Escherichia coli BL21 at 1 uM by Kinomescan method relative to control
Method in brief: (§1)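 Run as one kinome-wide competition binding panel with each compound at a single fixed concentration. Results were plotted as a kinome-wide selectivity map.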

[4] = target: MAP kinase-activated protein kinase 2 (Homo sapiens) (UniProt P49137); experiment: Binding affinity to wild-type human partial length MAPKAPK2 (V48 to D345 residues) expressed in Escherichia coli BL21 at 1 uM by Kinomescan method relative to control
[5] = target: Serine/threonine-protein kinase MARK2 (Homo sapiens) (UniProt Q7KZI7); experiment: Binding affinity to wild-type human partial length MARK2 (M1 to R450 residues) expressed in Escherichia coli BL21 at 1 uM by Kinomescan method relative to control
[6] = target: Serine/threonine-protein kinase 38 (Homo sapiens) (UniProt Q15208); experiment: Binding affinity to wild-type human partial length NDR1 (N33 to E449 residues) expressed in HEK293 cells at 1 uM by Kinomescan method relative to control; type: cell-based
[7] = target: CDK4/Cyclin D3 (Homo sapiens) (UniProt P11802+P30281); experiment: Binding affinity to wild-type human full length CDK4/cyclinD3 (M1 to E303 residues) expressed in HEK293 cells at 1 uM by Kinomescan method relative to control; type: cell-based
[8] = target: Citron Rho-interacting kinase (Homo sapiens) (UniProt O14578); experiment: Binding affinity to wild-type human partial length CIT (M68 to E432 residues) expressed in Escherichia coli BL21 at 1 uM by Kinomescan method relative to control
[9] = target: Activin receptor type-1-like (Homo sapiens) (UniProt P37023); experiment: Binding affinity to wild-type human ACVRL1 (L164 to Q503 residues) expressed in Escherichia coli BL21 at 1 uM by Kinomescan method relative to control
[10] = test system: Tyrosine-protein kinase ABL1 (Homo sapiens), P00519 [Q252H]; experiment: Binding affinity to human phosphorylated ABL1 Q252H mutant expressed in HEK293 cells at 1 uM by Kinomescan method relative to control; type: cell-based
[11] = target: Calcium/calmodulin-dependent protein kinase type II subunit beta (Homo sapiens) (UniProt Q13554); experiment: Binding affinity to wild-type human partial length CAMK2B (M1 to Q380 residues) expressed in Escherichia coli BL21 at 1 uM by Kinomescan method relative to control
[12] = target: cAMP-dependent protein kinase catalytic subunit beta (Homo sapiens) (UniProt P22694); experiment: Binding affinity to wild-type human full length PKAC-beta (M1 to F351 residues) expressed in Escherichia coli BL21 at 1 uM by Kinomescan method relative to control
Method in brief: (§2)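 Kinome-wide competition binding panel run by an outside provider, with each compound tested at a single concentration. Activity is read against the kinase panel.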

[13] = target: Proto-oncogene tyrosine-protein kinase ROS (Homo sapiens) (UniProt P08922); experiment: Binding affinity to wild-type human partial length ROS1 (A1921 to N2240 residues) expressed in Escherichia coli BL21 at 1 uM by Kinomescan method relative to control
[14] = target: Serine/threonine-protein kinase PLK1 (Homo sapiens) (UniProt P53350); experiment: Binding affinity to wild-type human partial length PLK1 (A33 to F325 residues) expressed in HEK293 cells at 1 uM by Kinomescan method relative to control; type: cell-based
[15] = target: Mitogen-activated protein kinase kinase kinase kinase 1 (Homo sapiens) (UniProt Q92918); experiment: Binding affinity to wild-type human full length HPK1 (M1 to R799 residues) expressed in Escherichia coli BL21 at 1 uM by Kinomescan method relative to control; method in brief: as §1
[16] = target: Tyrosine-protein kinase receptor TYRO3 (Homo sapiens) (UniProt Q06418); experiment: Binding affinity to wild-type human partial length TYRO3 (S497 to T814 residues) expressed in Escherichia coli BL21 at 1 uM by Kinomescan method relative to control
[17] = target: Membrane-associated tyrosine- and threonine-specific cdc2-inhibitory kinase (Homo sapiens) (UniProt Q99640); experiment: Binding affinity to wild-type human partial length PKMYT1 (A88 to G366 residues) expressed in Escherichia coli BL21 at 1 uM by Kinomescan method relative to control
[18] = target: Serine/threonine-protein kinase PAK 3 (Homo sapiens) (UniProt O75914); experiment: Binding affinity to wild-type human full length PAK3 (M1 to R544 residues) expressed in Escherichia coli BL21 at 1 uM by Kinomescan method relative to control; method in brief: as §2
[19] = target: Cytoplasmic tyrosine-protein kinase BMX (Homo sapiens) (UniProt P51813); experiment: Binding affinity to wild-type human full length BMX (M1 to H675 residues) expressed in Escherichia coli BL21 at 1 uM by Kinomescan method relative to control
[20] = target: Tyrosine-protein kinase receptor UFO (Homo sapiens) (UniProt P30530); experiment: Binding affinity to wild-type human partial length AXL (R497 to Y821 residues) expressed in Escherichia coli BL21 at 1 uM by Kinomescan method relative to control
[21] = test system: Tyrosine-protein kinase ABL1 (Homo sapiens), P00519 [M351T]; experiment: Binding affinity to human phosphorylated ABL1 M351T mutant (S229 to K512 residues) expressed in HEK293 cells at 1 uM by Kinomescan method relative to control; type: cell-based
[22] = target: Serine/threonine-protein kinase 4 (Homo sapiens) (UniProt Q13043); experiment: Binding affinity to wild-type human full length MST1 (M1 to F487 residues) expressed in Escherichia coli BL21 at 1 uM by Kinomescan method relative to control; method in brief: as §1
[23] = test system: Receptor-type tyrosine-protein kinase FLT3 (Homo sapiens), P36888 [UNDEFINED MUTATION]; experiment: Binding affinity to human partial length FLT3 ITD/F691L double mutant expressed in Escherichia coli BL21 at 1 uM by Kinomescan method relative to control
[24] = target: cGMP-dependent protein kinase 2 (Homo sapiens) (UniProt Q13237); experiment: Binding affinity to wild-type human partial length PRKG2 (S422 to F762 residues) expressed in HEK293 cells at 1 uM by Kinomescan method relative to control; type: cell-based
[25] = target: Serine/threonine-protein kinase D3 (Homo sapiens) (UniProt O94806); experiment: Binding affinity to wild-type human partial length PRKD3 (S543 to E863 residues) expressed in Escherichia coli BL21 at 1 uM by Kinomescan method relative to control

Sequence of MAP kinase-activated protein kinase 2 (Homo sapiens) (P49137 whole entry, looked up, the tested form may be a part): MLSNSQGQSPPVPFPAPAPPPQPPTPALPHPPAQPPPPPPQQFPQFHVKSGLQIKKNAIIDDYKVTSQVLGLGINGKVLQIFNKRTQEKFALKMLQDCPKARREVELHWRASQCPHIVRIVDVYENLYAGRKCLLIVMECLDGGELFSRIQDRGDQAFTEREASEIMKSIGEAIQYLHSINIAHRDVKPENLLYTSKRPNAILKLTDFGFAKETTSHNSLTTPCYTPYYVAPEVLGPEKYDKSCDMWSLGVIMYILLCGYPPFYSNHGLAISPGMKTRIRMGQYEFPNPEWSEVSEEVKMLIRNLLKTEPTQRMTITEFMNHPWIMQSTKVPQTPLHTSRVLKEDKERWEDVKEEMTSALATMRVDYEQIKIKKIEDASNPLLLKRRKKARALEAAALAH
Sequence of Activin receptor type-1-like (Homo sapiens) (P37023 whole entry, the tested form may be a part): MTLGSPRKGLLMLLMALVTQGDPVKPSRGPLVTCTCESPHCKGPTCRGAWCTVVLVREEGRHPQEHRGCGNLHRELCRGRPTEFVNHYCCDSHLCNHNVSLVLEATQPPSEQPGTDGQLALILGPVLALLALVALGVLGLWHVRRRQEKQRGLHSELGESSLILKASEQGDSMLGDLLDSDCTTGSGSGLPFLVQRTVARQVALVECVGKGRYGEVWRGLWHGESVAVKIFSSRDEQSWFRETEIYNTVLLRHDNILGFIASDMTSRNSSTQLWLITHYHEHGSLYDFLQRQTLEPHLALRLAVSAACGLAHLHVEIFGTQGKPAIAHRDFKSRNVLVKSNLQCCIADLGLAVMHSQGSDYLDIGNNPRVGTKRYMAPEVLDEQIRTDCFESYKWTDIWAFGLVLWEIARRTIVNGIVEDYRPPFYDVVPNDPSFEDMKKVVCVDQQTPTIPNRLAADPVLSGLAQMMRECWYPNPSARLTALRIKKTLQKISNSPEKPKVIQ
Sequence of Proto-oncogene tyrosine-protein kinase ROS (Homo sapiens) (P08922 whole entry, the tested form may be a part): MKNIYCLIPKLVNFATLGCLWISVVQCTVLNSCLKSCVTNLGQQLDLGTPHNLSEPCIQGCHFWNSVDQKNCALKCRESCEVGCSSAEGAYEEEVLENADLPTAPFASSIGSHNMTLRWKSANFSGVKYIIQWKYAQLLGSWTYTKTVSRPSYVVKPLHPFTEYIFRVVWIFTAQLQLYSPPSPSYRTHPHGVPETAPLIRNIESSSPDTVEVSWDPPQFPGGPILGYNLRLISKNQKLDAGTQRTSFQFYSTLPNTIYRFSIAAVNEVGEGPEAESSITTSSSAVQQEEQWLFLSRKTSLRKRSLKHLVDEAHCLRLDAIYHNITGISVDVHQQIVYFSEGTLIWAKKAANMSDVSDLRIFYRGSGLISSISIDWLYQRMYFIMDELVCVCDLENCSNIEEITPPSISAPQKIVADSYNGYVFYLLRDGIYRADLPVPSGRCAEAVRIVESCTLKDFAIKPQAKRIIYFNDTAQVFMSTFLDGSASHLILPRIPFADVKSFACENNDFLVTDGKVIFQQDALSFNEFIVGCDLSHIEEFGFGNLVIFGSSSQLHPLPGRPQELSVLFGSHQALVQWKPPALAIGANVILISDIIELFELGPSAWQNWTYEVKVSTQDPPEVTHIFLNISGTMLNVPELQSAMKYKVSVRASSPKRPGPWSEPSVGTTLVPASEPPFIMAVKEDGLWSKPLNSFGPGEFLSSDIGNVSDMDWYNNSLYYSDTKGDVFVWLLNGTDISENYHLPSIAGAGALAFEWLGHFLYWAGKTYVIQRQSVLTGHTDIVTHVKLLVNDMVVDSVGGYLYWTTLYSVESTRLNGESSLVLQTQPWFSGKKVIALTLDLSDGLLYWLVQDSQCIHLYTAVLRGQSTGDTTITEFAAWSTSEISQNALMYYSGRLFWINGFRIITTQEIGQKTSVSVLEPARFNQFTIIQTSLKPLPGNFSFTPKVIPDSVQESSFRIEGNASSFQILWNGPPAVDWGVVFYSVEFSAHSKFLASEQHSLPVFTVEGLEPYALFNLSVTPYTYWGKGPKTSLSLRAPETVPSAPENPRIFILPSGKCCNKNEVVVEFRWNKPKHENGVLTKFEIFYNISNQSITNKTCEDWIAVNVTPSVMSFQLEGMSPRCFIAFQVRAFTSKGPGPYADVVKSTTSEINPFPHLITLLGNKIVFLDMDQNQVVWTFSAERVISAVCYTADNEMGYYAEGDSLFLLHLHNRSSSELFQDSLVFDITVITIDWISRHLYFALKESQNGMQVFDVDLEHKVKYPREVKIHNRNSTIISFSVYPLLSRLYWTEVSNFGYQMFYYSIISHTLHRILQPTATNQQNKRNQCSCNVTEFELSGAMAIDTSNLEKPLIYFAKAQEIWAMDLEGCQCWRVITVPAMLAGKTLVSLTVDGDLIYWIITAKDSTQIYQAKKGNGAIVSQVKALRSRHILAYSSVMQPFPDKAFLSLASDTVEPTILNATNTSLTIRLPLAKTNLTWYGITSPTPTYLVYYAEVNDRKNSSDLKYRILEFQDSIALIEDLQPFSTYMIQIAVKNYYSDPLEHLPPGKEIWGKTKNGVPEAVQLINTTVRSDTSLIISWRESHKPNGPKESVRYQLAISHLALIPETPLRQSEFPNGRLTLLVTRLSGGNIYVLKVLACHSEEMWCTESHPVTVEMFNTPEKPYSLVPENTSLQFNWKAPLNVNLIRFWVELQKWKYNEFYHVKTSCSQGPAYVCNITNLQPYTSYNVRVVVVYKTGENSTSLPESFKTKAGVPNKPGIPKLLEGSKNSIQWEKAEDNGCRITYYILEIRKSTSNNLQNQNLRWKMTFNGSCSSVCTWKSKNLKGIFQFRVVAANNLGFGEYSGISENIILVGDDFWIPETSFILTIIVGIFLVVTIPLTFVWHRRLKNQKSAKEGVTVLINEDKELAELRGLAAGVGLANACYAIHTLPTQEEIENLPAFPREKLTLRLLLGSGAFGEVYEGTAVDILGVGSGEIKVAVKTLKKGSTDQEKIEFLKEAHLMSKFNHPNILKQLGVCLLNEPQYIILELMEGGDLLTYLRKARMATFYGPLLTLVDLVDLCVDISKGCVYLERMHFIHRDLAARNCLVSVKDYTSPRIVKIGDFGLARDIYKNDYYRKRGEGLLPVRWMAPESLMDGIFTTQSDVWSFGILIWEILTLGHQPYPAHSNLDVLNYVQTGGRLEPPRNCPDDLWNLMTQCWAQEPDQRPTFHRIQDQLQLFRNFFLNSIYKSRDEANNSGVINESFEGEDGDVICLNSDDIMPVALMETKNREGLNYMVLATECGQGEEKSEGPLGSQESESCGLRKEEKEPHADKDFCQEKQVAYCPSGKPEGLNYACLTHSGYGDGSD
Sequence of Receptor-type tyrosine-protein kinase FLT3 (Homo sapiens), P36888 [UNDEFINED MUTATION] (P36888 whole entry, looked up, stated change not applied, the tested form may be a part): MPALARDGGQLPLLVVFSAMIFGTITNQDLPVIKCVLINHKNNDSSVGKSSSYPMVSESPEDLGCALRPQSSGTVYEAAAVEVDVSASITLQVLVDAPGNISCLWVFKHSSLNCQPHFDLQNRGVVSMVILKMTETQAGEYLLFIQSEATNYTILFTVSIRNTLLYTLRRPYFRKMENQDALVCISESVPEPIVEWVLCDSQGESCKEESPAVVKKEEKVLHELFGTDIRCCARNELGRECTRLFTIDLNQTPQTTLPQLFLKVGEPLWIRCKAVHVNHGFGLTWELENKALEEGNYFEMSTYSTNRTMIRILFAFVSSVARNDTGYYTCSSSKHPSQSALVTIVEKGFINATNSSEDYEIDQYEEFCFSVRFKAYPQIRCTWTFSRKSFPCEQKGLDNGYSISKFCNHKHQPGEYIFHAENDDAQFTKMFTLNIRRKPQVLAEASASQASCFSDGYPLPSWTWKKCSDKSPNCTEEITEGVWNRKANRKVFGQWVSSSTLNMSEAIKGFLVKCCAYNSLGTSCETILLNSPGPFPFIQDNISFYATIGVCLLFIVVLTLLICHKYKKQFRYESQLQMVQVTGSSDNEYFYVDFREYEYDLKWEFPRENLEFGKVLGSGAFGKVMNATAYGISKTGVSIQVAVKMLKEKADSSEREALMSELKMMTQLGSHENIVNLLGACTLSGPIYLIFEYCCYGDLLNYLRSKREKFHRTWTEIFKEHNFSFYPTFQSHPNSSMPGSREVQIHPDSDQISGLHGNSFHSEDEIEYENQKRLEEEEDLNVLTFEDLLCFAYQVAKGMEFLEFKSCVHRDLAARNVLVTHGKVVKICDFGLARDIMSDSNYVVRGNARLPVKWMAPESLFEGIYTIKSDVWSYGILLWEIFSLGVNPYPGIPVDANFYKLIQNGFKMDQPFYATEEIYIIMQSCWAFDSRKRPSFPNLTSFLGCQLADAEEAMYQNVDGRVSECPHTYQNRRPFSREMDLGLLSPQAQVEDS
Sequence of Serine/threonine-protein kinase MARK2 (Homo sapiens) (Q7KZI7 whole entry, the tested form may be a part): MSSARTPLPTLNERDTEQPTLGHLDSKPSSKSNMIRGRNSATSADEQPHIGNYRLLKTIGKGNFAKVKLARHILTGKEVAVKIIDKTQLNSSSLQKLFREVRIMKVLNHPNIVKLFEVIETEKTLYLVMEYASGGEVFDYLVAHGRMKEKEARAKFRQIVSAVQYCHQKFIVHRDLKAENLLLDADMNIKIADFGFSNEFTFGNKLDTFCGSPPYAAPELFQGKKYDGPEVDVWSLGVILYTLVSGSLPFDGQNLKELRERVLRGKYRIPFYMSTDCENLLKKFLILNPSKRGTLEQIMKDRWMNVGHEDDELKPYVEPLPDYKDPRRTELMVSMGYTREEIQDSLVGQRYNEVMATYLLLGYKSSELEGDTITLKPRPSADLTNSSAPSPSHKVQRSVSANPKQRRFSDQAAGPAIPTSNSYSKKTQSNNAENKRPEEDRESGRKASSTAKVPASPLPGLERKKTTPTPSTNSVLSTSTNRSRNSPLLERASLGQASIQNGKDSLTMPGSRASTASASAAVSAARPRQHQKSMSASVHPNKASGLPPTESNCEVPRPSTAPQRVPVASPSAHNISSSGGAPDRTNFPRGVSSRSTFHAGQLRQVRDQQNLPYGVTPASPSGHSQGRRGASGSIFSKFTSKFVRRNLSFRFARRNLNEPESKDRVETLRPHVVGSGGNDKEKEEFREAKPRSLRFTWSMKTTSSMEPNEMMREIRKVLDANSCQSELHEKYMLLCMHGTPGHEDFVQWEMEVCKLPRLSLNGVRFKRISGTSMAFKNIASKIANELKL

Compound `CCC(=O)Nc1ccc(C(=O)Nc2ccc(Nc3ncc4c(n3)N(C)c3ccc(C)cc3C(=O)N4C)cc2)cc1` has an Activity [1] of 100%, an Activity [2] of 8.2% and an Activity [3] of 89%. The Activity [4] was 100%, the Activity [5] was 100% and the Activity [6] was 80%. It also gave an Activity [7] of 85%, an Activity [8] of 97% and an Activity [9] of 90%. For the same compound, the Activity [10] was 61%, the Activity [11] was 96% and the Activity [12] was 100%. The Activity [13] was 81%, the Activity [14] was 100% and the Activity [15] was 86%. It also gave an Activity [16] of 91%, an Activity [17] of 86% and an Activity [18] of 55%. For the same compound, the Activity [19] was 90%, the Activity [20] was 87% and the Activity [21] was 100%. For the same compound, the Activity [22] was 83%, the Activity [23] was 68% and the Activity [24] was 84%. It also gave an Activity [25] of 81%.

Compound `C=CC(=O)Nc1ccc(C(=O)Nc2ccc(Nc3ncc4c(n3)N(C)c3ccc(C)cc3C(=O)N4C)cc2)cc1` has an Activity [1] of 100%, an Activity [2] of 71% and an Activity [3] of 100%. For the same compound, the Activity [4] was 98%, the Activity [5] was 100% and the Activity [6] was 87%. For the same compound, the Activity [7] was 100%, the Activity [8] was 93% and the Activity [9] was 92%. The Activity [10] was 85%, the Activity [11] was 100% and the Activity [12] was 100%. For the same compound, the Activity [13] was 98%, the Activity [14] was 91% and the Activity [15] was 100%. For the same compound, the Activity [16] was 92%, the Activity [17] was 96% and the Activity [18] was 69%. It also gave an Activity [19] of 99%, an Activity [20] of 95% and an Activity [21] of 95%. For the same compound, the Activity [22] was 45%, the Activity [23] was 100% and the Activity [24] was 88%. The Activity [25] was 90%.
